Results as given in the M2OR odorant receptor database.

How the values were obtained:
Conditions in all cases: stereoisomer not certain
OR52Z1P (Homo sapiens) = OR52Z1P (Homo sapiens) (UniProt P0C646)
Method in brief: (§1)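 Each entry records the cell line, G-protein, co-transfected protein and tags used. Methods varied with the source, often transient luciferase assays in mammalian cell lines. A receptor–molecule pair is called responsive (active) if the original authors judged its signal statistically different from baseline and non-responsive (inactive) otherwise.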

OR56A1 (Homo sapiens) = OR56A1 (Homo sapiens) (UniProt Q8NGH5)
OR56A1 (Homo sapiens), sequence (Q8NGH5 whole entry): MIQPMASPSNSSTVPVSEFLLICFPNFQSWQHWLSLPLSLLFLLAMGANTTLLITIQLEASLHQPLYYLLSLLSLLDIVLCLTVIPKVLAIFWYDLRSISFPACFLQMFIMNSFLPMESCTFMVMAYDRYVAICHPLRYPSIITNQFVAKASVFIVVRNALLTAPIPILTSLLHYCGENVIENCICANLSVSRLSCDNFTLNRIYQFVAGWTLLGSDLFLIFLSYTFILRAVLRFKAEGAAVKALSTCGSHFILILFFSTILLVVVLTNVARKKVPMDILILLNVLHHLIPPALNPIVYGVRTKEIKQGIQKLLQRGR
Method in brief: as §1

OR56A3 (Homo sapiens) = OR56A3 (Homo sapiens) (UniProt Q8NH54)
OR56A3 (Homo sapiens), sequence (Q8NH54 whole entry): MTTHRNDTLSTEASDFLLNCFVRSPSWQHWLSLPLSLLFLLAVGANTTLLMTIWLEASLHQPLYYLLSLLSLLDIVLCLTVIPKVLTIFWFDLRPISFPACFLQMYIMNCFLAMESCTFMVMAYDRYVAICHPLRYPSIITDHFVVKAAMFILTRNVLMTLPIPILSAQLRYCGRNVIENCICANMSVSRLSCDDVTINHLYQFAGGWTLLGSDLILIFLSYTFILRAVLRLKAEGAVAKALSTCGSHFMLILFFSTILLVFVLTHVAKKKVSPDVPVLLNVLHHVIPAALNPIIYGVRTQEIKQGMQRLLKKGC
Method in brief: as §1

OR56A4 (Homo sapiens) = OR56A4 (Homo sapiens) (UniProt Q8NGH8)
OR56A4 (Homo sapiens), sequence (Q8NGH8 whole entry): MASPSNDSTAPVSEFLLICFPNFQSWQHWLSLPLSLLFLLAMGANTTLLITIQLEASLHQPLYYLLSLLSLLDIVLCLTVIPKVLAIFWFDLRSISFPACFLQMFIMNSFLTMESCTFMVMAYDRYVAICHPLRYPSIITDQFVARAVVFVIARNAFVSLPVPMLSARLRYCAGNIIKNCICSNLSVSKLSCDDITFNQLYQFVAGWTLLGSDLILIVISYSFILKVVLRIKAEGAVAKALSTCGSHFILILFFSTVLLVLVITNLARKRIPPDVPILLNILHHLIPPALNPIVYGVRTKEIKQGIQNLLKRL
Method in brief: as §1

OR56A5 (Homo sapiens) = OR56A5 (Homo sapiens) (UniProt P0C7T3)
OR56A5 (Homo sapiens), sequence (P0C7T3 whole entry): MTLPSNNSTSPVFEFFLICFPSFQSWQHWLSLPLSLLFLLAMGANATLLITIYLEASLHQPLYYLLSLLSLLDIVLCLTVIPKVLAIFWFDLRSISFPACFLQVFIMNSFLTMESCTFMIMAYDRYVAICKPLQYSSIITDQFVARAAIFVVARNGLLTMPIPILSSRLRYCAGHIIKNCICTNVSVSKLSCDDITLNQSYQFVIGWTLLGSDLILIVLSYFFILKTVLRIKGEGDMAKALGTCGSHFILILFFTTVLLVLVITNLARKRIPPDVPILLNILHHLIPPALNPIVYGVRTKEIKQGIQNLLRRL
Method in brief: as §1

OR56B1 (Homo sapiens) = OR56B1 (Homo sapiens) (UniProt Q8NGI3)
OR56B1 (Homo sapiens), sequence (Q8NGI3 whole entry): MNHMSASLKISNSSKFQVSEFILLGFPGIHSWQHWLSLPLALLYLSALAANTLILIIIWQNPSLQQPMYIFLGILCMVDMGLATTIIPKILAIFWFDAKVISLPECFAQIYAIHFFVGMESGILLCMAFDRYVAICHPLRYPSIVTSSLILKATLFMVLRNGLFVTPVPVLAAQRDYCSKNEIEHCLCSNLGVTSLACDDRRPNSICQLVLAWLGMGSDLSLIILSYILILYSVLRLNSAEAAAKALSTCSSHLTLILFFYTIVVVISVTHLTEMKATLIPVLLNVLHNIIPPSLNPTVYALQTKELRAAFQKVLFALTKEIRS
Method in brief: as §1

OR56B4 (Homo sapiens) = OR56B4 (Homo sapiens) (UniProt Q8NH76)
OR56B4 (Homo sapiens), sequence (Q8NH76 whole entry): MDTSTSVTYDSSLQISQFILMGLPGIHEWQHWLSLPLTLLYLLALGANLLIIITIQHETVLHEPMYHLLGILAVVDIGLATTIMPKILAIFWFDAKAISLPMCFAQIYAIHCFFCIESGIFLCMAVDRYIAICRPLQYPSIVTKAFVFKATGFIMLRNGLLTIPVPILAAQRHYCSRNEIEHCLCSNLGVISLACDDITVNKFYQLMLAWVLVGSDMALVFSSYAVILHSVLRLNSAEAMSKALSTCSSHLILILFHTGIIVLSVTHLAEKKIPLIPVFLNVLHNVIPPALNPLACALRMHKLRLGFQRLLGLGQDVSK
Method in brief: as §1

OR5A1 (Homo sapiens) = OR5A1 (Homo sapiens) (UniProt Q8NGJ0)
OR5A1 (Homo sapiens), sequence (Q8NGJ0 whole entry): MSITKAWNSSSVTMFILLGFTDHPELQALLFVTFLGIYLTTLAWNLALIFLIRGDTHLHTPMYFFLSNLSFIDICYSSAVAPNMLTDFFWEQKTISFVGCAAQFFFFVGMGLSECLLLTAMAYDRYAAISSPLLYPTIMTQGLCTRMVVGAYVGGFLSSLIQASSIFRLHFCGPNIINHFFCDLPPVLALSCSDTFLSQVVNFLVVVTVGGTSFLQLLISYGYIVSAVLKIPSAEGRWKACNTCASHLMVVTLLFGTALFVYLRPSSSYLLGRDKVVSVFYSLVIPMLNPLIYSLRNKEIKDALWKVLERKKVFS
Method in brief: as §1

OR5A2 (Homo sapiens) = OR5A2 (Homo sapiens) (UniProt Q8NGI9)
OR5A2 (Homo sapiens), sequence (Q8NGI9 whole entry): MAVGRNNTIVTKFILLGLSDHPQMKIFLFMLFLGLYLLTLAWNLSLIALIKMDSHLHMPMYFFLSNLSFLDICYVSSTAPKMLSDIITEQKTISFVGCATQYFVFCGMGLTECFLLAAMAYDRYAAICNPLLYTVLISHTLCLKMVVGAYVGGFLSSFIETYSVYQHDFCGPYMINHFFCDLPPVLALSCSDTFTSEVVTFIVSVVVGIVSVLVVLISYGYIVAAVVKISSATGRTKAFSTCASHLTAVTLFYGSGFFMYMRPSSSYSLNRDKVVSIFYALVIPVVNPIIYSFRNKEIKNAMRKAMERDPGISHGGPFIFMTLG
Method in brief: as §1

OR5A1 D183N = system: OR5A1 D183N
OR5A1 D183N, sequence (as listed by the source, stated change not applied): as the sequence (Q8NGJ0 whole entry) above, with D183N counted along it
Method in brief: as §1

Measured: odorant receptor agonist call

OR52Z1P (Homo sapiens), sequence (P0C646 whole entry): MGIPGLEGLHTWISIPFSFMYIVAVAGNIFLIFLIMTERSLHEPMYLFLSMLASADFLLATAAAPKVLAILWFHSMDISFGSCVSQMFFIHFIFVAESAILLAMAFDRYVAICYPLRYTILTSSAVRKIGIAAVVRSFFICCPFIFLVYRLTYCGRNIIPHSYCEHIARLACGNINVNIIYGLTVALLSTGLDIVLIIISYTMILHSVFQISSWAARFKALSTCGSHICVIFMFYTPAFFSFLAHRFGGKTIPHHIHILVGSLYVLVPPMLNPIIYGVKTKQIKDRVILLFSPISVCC

Cc1c([N+](=O)[O-])c(C)c([N+](=O)[O-])c(C(C)(C)C)c1[N+](=O)[O-]
not listed: OR5A1 D183N
inactive: all other assays above

C=CCOC(=O)Cc1ccccc1
not listed: OR52Z1P (Homo sapiens) | OR56A4 (Homo sapiens)
inactive: all other assays above
